pIC50: −log10 of the molar value. Activity calls are given as the source filed them. The rule behind the calls is not given here.
How the values were obtained:
Plasmodium falciparum [1] = assay: Antimalarial activity against chloroquine-sensitive Plasmodium falciparum NF54 in mice (Mus musculus) by peroral dose; type: functional; conditions: NF54, po
Method in brief: (§1)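 In mice, a single dose of 3, 10 or 30 mg/kg was given orally or subcutaneously. ED50 in mg/kg was derived from these doses following a published protocol.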

Plasmodium falciparum [2] = assay: Antimalarial activity against chloroquine-sensitive Plasmodium falciparum NF54; type: functional, organism-based
Plasmodium falciparum [3] = assay: Antimalarial activity against chloroquine-sensitive Plasmodium falciparum NF54 in mice (Mus musculus) by subcutaneous dose; type: functional; conditions: NF54, sc; method in brief: as §1
HeLa = assay: Antiproliferative activity against HeLa cell line; type: functional, cell-based; conditions: Homo sapiens
Method in brief: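 HeLa human cervical cancer cells were tested in vitro with an XTT tetrazolium colorimetric proliferation assay, using a modified version of a reported protocol. IC50 was determined.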

BT-549 = assay: Antiproliferative activity against BT549 cell line; type: functional, cell-based; conditions: Homo sapiens
Method in brief: (§2)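 Growth inhibition was tested in vitro across the NCI Developmental Therapeutics Program 60-line human cancer panel at nanomolar to micromolar concentrations.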

HOP-92 = assay: Antiproliferative activity against HOP92 cell line; type: functional, cell-based; conditions: Homo sapiens; method in brief: as §2
SK-MEL-5 = assay: Antiproliferative activity against SK-MEL-5 cell line; type: functional, cell-based; conditions: Homo sapiens; method in brief: as §2

| SMILES | pIC50 (Plasmodium falciparum [2]) | ED50 (Plasmodium falciparum [3]) [mg/kg] | further results |
| --- | --- | --- | --- |
| C[C@H]1[C@@H](Cc2cc(CO)c(CO)cc2C[C@H]2O[C@@H]3O[C@]4(C)CC[C@H]5[C@H](C)CC[C@@H]([C@H]2C)[C@@]35OO4)O[C@@H]2O[C@]3(C)CC[C@H]4[C@H](C)CC[C@@H]1[C@@]24OO3 | 9.11 | 0.06 | ED50 (Plasmodium falciparum [1]): 2.6 mg/kg; pIC50 (HeLa): 7.33 |
| C[C@H]1[C@@H](Cc2cc3c(cc2C[C@H]2O[C@@H]4O[C@]5(C)CC[C@H]6[C@H](C)CC[C@@H]([C@H]2C)[C@@]46OO5)COP(=O)(Oc2ccccc2)OC3)O[C@@H]2O[C@]3(C)CC[C@H]4[C@H](C)CC[C@@H]1[C@@]24OO3 (some centres not stated) | 8.43 |  |  |
| C[C@H]1[C@H](OC(=O)CCC(=O)[O-])O[C@@H]2O[C@@]3(C)CC[C@H]4[C@H](C)CC[C@@H]1[C@@]24OO3.[Na+] [SODIUM ARESUNATE] |  | 2.2 | ED50 (Plasmodium falciparum [1]): 4 mg/kg |
| CCOP(=O)(OCC)OCc1cc(C[C@H]2O[C@@H]3O[C@]4(C)CC[C@H]5[C@H](C)CC[C@@H]([C@H]2C)[C@@]35OO4)c(C[C@H]2O[C@@H]3O[C@]4(C)CC[C@H]5[C@H](C)CC[C@@H]([C@H]2C)[C@@]35OO4)cc1COP(=O)(OCC)OCC | 8.52 |  |  |
| COC(=O)c1cc(C[C@H]2O[C@@H]3O[C@]4(C)CC[C@H]5[C@H](C)CC[C@@H]([C@H]2C)[C@@]35OO4)c(C[C@H]2O[C@@H]3O[C@]4(C)CC[C@H]5[C@H](C)CC[C@@H]([C@H]2C)[C@@]35OO4)cc1C(=O)OC | 8.80 | 0.71 | Activity (BT-549): Active; pIC50 (HeLa): 6.30; Activity (HOP-92): Active; Activity (SK-MEL-5): Active |
| C=C(C[C@H]1O[C@@H]2O[C@]3(C)CC[C@H]4[C@H](C)CC[C@@H]([C@H]1C)[C@@]24OO3)C(=C)C[C@H]1O[C@@H]2O[C@]3(C)CC[C@H]4[C@H](C)CC[C@@H]([C@H]1C)[C@@]24OO3 | 8.54 |  |  |
| C[C@H]1[C@@H](Cc2cc(C(=O)O)c(C(=O)O)cc2C[C@H]2O[C@@H]3O[C@]4(C)CC[C@H]5[C@H](C)CC[C@@H]([C@H]2C)[C@@]35OO4)O[C@@H]2O[C@]3(C)CC[C@H]4[C@H](C)CC[C@@H]1[C@@]24OO3 | 6.44 |  |  |
| C[C@@H]1CC[C@H]2[C@@H](C)C(=O)O[C@@H]3O[C@@]4(C)CC[C@@H]1[C@]32OO4 [ARTEMISININ] | 8.18 |  |  |

Reference: ChEMBL document CHEMBL1147647, “Second generation, orally active, antimalarial, artemisinin-derived trioxane dimers with high stability, efficacy, and anticancer activity” (J Med Chem, 2006)
